Source: ChEMBL document CHEMBL3808280, “GroEL/ES inhibitors as potential antibiotics” (Bioorg Med Chem Lett, 2016)
Values after ≈ are worked out from the molar mass of the structure shown. Active and inactive are the calls of the source. The calls are words filed in the database; no cut-off is given here.

Assays:
Escherichia coli [1] = assay: Antibacterial activity against Escherichia coli SM101 assessed as reduction in bacterial growth incubated for 12 hrs by UV-Vis spectrophotometric analysis; type: functional, organism-based; settings: SM101, 12 h
Enterococcus faecium = assay: Antibacterial activity against multidrug resistant Enterococcus faecium NCTC 7171 (ATCC 19434) assessed as reduction in bacterial growth incubated for 6 to 8 hrs; type: functional, organism-based
Method in brief: (§1)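 Broth proliferation assay. S. aureus and MRSA grown in ATCC Medium 18, other pathogens in Brain Heart Infusion. Stagnant incubation at 37°C under breathable seal. OD600 read at mid-log (6-8 h) and corrected with bacteria-free baseline plates. EC50 by variable-slope nonlinear fit, at least triplicate.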

[2] = system: Klebsiella pneumoniae subsp. pneumoniae; assay: Antibacterial activity against multidrug resistant Klebsiella pneumoniae subsp. pneumoniae NCTC 9633 (ATCC 13883) assessed as reduction in bacterial growth incubated for 6 to 8 hrs; type: functional, organism-based; method in brief: as §1
Enterobacter cloacae = assay: Antibacterial activity against multidrug resistant Enterobacter cloacae subsp. cloacae CDC 442-68 (ATCC 13047) assessed as reduction in bacterial growth incubated for 6 to 8 hrs; type: functional, organism-based; method in brief: as §1
Bacillus subtilis = assay: Antibacterial activity against Bacillus subtilis 168 assessed as reduction in bacterial growth incubated for 6 to 8 hrs; type: functional, organism-based; settings: subsp. subtilis str. 168
Staphylococcus aureus [3] = assay: Antibacterial activity against methicillin resistant Staphylococcus aureus subsp. aureus HPV107 (ATCC BAA-44) assessed as reduction in bacterial growth incubated for 6 to 8 hrs; type: functional, organism-based; method in brief: as §1
E. coli GroEL/ES [4] = biological target: T1, E. coli GroEL/ES (Escherichia coli, UniProt P0A6F5); assay: (§2) Inhibition of Escherichia coli GroEL/GroES using Escherichia coli GroEL expressed in Escherichia coli DH5alpha cells and Escherichia coli GroES expressed in Escherichia coli BL21(DE3) cells assessed as reduction in pig heart native refolded MDH-mediated NADH production by micro plate reader analysis
T1 sequence (P0A6F5 whole entry, looked up): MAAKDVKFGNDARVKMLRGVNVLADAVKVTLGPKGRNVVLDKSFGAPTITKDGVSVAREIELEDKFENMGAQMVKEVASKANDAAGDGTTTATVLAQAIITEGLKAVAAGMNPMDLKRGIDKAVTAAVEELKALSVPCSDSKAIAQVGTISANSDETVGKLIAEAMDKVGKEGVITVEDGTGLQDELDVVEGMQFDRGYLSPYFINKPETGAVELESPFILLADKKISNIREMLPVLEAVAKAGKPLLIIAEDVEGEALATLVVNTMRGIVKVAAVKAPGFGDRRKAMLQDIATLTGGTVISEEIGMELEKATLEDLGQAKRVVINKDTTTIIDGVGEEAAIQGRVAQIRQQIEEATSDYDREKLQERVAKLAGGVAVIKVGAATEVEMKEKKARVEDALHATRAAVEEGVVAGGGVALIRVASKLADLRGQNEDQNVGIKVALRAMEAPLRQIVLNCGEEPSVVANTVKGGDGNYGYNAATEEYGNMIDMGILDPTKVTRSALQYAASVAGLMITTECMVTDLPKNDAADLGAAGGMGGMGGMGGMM
Method in brief: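 Native MDH counter-screen. GroEL/ES-dMDH refolding run 60 min at 37°C, then EDTA-quenched without compound. IC50 averaged from at least triplicate.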

Staphylococcus aureus [5] = assay: Bactericidal activity against Staphylococcus aureus subsp. aureus Seattle 1945 (ATCC 25923) at 4 times MIC up to 24 hrs by agar dilution method; type: functional, organism-based
Method in brief: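 Time-kill in ATCC Medium 18. […] Viable counts were taken at 0, 1, 2, 4, 6 and 24 h by dilution and plating on Medium 18 agar. Values are averages of triplicates.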

Escherichia coli [6] = assay: Antibacterial activity against acrB-deficient Escherichia coli MC4100 assessed as reduction in bacterial growth incubated for 6 to 8 hrs; type: functional, organism-based
Pseudomonas aeruginosa = assay: Antibacterial activity against multidrug resistant Pseudomonas aeruginosa NCTC 10332 (ATCC 10145) assessed as reduction in bacterial growth incubated for 6 to 8 hrs; type: functional, organism-based; method in brief: as §1
Staphylococcus aureus [7] = assay: Antibacterial activity against methicillin susceptible Staphylococcus aureus subsp. aureus Seattle 1945 (ATCC 25923) assessed as reduction in bacterial growth incubated for 6 to 8 hrs
Escherichia coli [8] = assay: Antibacterial activity against Escherichia coli DH5alpha assessed as reduction in bacterial growth incubated for 6 to 8 hrs; type: functional, organism-based; settings: DH5[alpha]
E. coli GroEL/ES [9] = biological target: T1, E. coli GroEL/ES; assay: (§3) Inhibition of Escherichia coli GroEL/GroES using Escherichia coli GroEL expressed in Escherichia coli DH5alpha cells and Escherichia coli GroES expressed in Escherichia coli BL21(DE3) cells assessed as inhibition of denatured rhodanese refolding by measuring reduction in thiocyanate production incubated for 60 mins by micro plate reader analysis
Method in brief: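 Urea-denatured rhodanese bound to GroEL/GroES in folding buffer containing thiosulfate. After 60 min at 37°C, thiocyanate reaction (KCN, thiosulfate, phosphate) run, then formaldehyde quench and ferric nitrate added. Fe(SCN)3 read at 460 nm after 15 min RT, with protein-free baseline plates.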

[10] = Cytotoxicity against human THLE3 cells assessed as reduction in cell viability after 48 hrs by alamar blue assay; type: cell-based; settings: THLE3, 48 h
HSP60/HSP10 [11] = biological target: T2, HSP60/HSP10 (Homo sapiens, UniProt P10809); assay: Inhibition of human HSP60/HSP10 expressed in Escherichia coli Rosetta2(DE3) cells assessed as inhibition of denatured pig heart MDH refolding by measuring reduction in NADH production incubated for 60 mins by micro plate reader analysis
T2 sequence (P10809 whole entry): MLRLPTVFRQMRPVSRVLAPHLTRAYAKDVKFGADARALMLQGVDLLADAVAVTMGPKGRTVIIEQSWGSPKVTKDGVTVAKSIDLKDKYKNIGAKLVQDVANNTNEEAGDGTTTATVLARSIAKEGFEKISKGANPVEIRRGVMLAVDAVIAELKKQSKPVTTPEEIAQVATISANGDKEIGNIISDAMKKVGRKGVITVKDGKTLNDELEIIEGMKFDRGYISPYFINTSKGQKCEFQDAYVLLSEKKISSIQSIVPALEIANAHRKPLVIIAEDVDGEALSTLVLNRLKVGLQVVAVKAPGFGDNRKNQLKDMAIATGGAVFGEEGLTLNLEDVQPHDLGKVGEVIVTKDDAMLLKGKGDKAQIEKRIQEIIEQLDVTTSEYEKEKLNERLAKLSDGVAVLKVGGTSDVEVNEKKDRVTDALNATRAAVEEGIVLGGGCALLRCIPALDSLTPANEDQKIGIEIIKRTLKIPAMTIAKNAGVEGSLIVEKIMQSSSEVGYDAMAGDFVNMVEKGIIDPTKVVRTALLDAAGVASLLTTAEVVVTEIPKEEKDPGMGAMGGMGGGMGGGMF
T2 sequence (P61604 whole entry, further chain): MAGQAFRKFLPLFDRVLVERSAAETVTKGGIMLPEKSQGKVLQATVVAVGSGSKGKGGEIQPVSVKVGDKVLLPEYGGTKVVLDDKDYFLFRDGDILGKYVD
Method in brief: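 Pig heart MDH was denatured in guanidine-HCl (dMDH) and complexed with HSP60, then HSP10, in Tris pH 7.4/KCl/MgCl2/DTT buffer. EDTA quench (100 mM final); refolded MDH activity was followed with mesoxalate/NADH at 340 nm.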

[12] = Therapeutic index, ratio of EC50 for HEK293 cells to EC50 for Staphylococcus aureus subsp. aureus Seattle 1945 (ATCC 25923); type: cell-based; settings: human, read-out: Ratio EC50
E. coli GroEL/ES [13] = biological target: T1, E. coli GroEL/ES; assay: as §3, with “pig heart MDH” for “rhodanese”, “NADH” for “thiocyanate”
Method in brief: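 Denatured MDH (guanidine-HCl/DTT, 30 min RT) bound to GroEL with GroES in Tris pH 7.4, KCl, MgCl2, DTT buffer. 60 min at 37°C, EDTA quench to 100 mM. Refolded MDH activity read with mesoxalate/NADH at 340 nm. Log-averaged IC50 from replicates.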

HSP60/HSP10 [14] = biological target: T2, HSP60/HSP10; assay: Inhibition of human HSP60/HSP10 expressed in Escherichia coli Rosetta2(DE3) cells assessed as reduction in denatured pig heart MDH ATPase activity by malachite green dye based assay
HEK293 = assay: Cytotoxicity against HEK293 cells assessed as reduction in cell viability after 48 hrs by alamar blue assay; type: cell-based; settings: Homo sapiens, HEK293, 48 h
Acinetobacter baumannii = assay: Antibacterial activity against multidrug resistant Acinetobacter baumannii 2208 (ATCC 19606) assessed as reduction in bacterial growth incubated for 6 to 8 hrs; type: functional; method in brief: as §1
E. coli GroEL/ES [15] = biological target: T1, E. coli GroEL/ES; assay: as §2, with “in” for “in pig heart”, “rhodanese-mediated thiocyanate” for “MDH-mediated NADH”
[16] = Therapeutic index, ratio of EC50 for human THLE3 cells to EC50 for Staphylococcus aureus subsp. aureus Seattle 1945 (ATCC 25923); type: cell-based; settings: read-out: Ratio EC50
Staphylococcus aureus [17] = assay: Antibacterial activity against Staphylococcus aureus subsp. aureus Seattle 1945 (ATCC 25923) assessed as inhibition of visual growth after 24 hrs; type: functional
Method in brief: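 MIC assay in Tryptic Soy broth (ATCC Medium 18). An overnight culture was diluted 5-fold, grown 1 h at 37°C, then diluted to OD600 0.01 (~10⁷ CFU/ml). Compounds were added in DMSO at fixed final concentrations (e.g. vancomycin 1.2-2.2 µM).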

E. coli GroEL/ES [18] = biological target: T1, E. coli GroEL/ES; assay: Inhibition of Escherichia coli GroEL/GroES using Escherichia coli GroEL expressed in Escherichia coli DH5alpha cells and Escherichia coli GroES expressed in Escherichia coli BL21(DE3) cells assessed as reduction in denatured pig heart MDH ATPase activity by malachite green dye based assay

## Cn1c(=O)c(C(=O)Nc2ccncc2)c(O)c2ccccc21
Escherichia coli [1]
  EC50: 3.3 µM
Enterococcus faecium
  EC50: > 100 µM
[2]
  EC50: > 100 µM
Enterobacter cloacae
  EC50: > 100 µM
Bacillus subtilis
  EC50: 0.47 µM
Staphylococcus aureus [3]
  EC50: 1.3 µM
E. coli GroEL/ES [4]
  IC50: > 62.5 µM
Staphylococcus aureus [5]
  Activity: Active
Escherichia coli [6]
  EC50: 21 µM
Pseudomonas aeruginosa
  EC50: > 100 µM
Staphylococcus aureus [7]
  EC50: 1.8 µM
Escherichia coli [8]
  EC50: > 100 µM
E. coli GroEL/ES [9]
  IC50: 6.8 µM
[10]
  EC50: > 100 µM
HSP60/HSP10 [11]
  IC50: > 100 µM
[12]
  selectivity ratio: > 55
E. coli GroEL/ES [13]
  IC50: 5.7 µM
HSP60/HSP10 [14]
  IC50: > 250 µM
HEK293
  EC50: > 100 µM
Acinetobacter baumannii
  EC50: > 100 µM
E. coli GroEL/ES [15]
  IC50: > 100 µM
[16]
  selectivity ratio: > 55
Staphylococcus aureus [17]
  MIC: 8 µM (≈ 2.36 µg/mL)

## CN[C@@H](CC(C)C)C(=O)N[C@H]1C(=O)N[C@@H](CC(N)=O)C(=O)N[C@H]2C(=O)N[C@H]3C(=O)N[C@H](C(=O)N[C@@H](C(=O)O)c4cc(O)cc(O)c4-c4cc3ccc4O)[C@H](O)c3ccc(c(Cl)c3)Oc3cc2cc(c3O[C@H]2O[C@@H](CO)[C@H](O)[C@@H](O)[C@@H]2O[C@@H]2C[C@@](C)(N)[C@@H](O)[C@@H](C)O2)Oc2ccc(cc2Cl)[C@H]1O
Enterococcus faecium
  EC50: 0.3 µM
[2]
  EC50: > 100 µM
Enterobacter cloacae
  EC50: > 100 µM
Staphylococcus aureus [3]
  EC50: 0.17 µM
Staphylococcus aureus [5]
  Activity: Active
Pseudomonas aeruginosa
  EC50: 74 µM
Staphylococcus aureus [7]
  EC50: 0.2 µM
Acinetobacter baumannii
  EC50: 17 µM
Staphylococcus aureus [17]
  MIC: 1.6 µM (≈ 2.32 µg/mL)

## O=C(Nc1ccc(Sc2nc3ccccc3s2)c(Cl)c1)c1cc(Br)cc(Br)c1O
Escherichia coli [1]
  EC50: 0.33 µM
Enterococcus faecium
  EC50: 0.15 µM
[2]
  EC50: > 100 µM
Enterobacter cloacae
  EC50: > 100 µM
Bacillus subtilis
  EC50: 0.1 µM
Staphylococcus aureus [3]
  EC50: 0.13 µM
E. coli GroEL/ES [4]
  IC50: 7.1 µM
Staphylococcus aureus [5]
  Activity: Active
Escherichia coli [6]
  EC50: 2.3 µM
Pseudomonas aeruginosa
  EC50: > 100 µM
Staphylococcus aureus [7]
  EC50: 0.2 µM
Escherichia coli [8]
  EC50: > 100 µM
E. coli GroEL/ES [9]
  IC50: 1.4 µM
[10]
  EC50: 12 µM
HSP60/HSP10 [11]
  IC50: 5.5 µM
[12]
  selectivity ratio: 390
E. coli GroEL/ES [13]
  IC50: 1.4 µM
HSP60/HSP10 [14]
  IC50: 3.6 µM
E. coli GroEL/ES [18]
  IC50: > 250 µM
HEK293
  EC50: 78 µM
Acinetobacter baumannii
  EC50: 30 µM
E. coli GroEL/ES [15]
  IC50: > 100 µM
[16]
  selectivity ratio: 60
Staphylococcus aureus [17]
  MIC: 0.6 µM (≈ 0.342 µg/mL)
